This is an account of results in publication PMC9293090 (Journal of Neurochemistry, 2021).

For assay [1], the target named is T1, GCS (Homo sapiens, UniProt Q16739).
T1 sequence (Q16739 1-394): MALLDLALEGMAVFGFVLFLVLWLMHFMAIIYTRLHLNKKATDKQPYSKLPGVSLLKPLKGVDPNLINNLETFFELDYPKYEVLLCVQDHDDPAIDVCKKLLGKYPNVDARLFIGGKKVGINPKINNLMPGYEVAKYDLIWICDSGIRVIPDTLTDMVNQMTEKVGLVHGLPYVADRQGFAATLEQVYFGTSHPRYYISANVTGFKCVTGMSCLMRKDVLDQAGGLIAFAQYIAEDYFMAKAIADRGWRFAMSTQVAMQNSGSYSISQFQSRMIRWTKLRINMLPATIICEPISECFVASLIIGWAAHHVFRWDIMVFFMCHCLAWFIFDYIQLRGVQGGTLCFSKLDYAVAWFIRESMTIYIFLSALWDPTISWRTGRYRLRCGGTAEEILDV
The assay is described as follows: Affinity selection mass spectrometry. In kind it is binding. In outline: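 Compound at various concentrations was incubated 60 min at 20-25°C with 10 μg/ml GCS-expressing microsomal protein in 20 mM Tris–HCl pH 7.5, 1 mM DTT, 0.01% Tween20, plus 200 μM UDP-glucose, 70 μM C8-ceramide, or neither. Bound and free compound were separated by […] through Sephadex G50-Fine. The eluent was denatured with 70% acetonitrile, and compound was quantified by LC/MS. Specific binding = counts with GCS minus counts without GCS.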

In assay [2] the target is T1, GCS. The experiment in a line: Steady-state kinetic GCS competition experiment. The conditions noted are these: for K m / V max: for UDP-glucose, fixed ceramide 7.4 μM; for inhibition mode of GCS against UDP-glucose: various UDP-glucose concentrations; for inhibition mode of GCS against ceramide: various ceramide concentrations. The class given is biochemical.
A further assay concerns GlcCer. The following applies: ref Larsen et al., 2012; cited from earlier work.
The test system of the next assay is GlcSph. The conditions noted are these: clinical trial, therapeutic dose; ref Mistry et al., 2017; cited from earlier work.
Where [3] appears, read: presence of UDP-glucose (200 μM).

As for `CC(C)(NC(=O)O[C@@H]1CN2CCC1CC2)c1csc(-c2ccc(F)cc2)n1` [Venglustat], at GCS [1] (absence of UDP-glucose), the “binding to GCS by AS-MS” value is “not detected”. For the same compound, the “binding to GCS by AS-MS” value at GCS [1] (setting [3]) is “bind GCS”. Also, at GCS [2], the K m is on record as 2.53 ± 0.09 µM, the V max was determined as 38.58 ± 0.32 µmol/min, the “inhibition mode of GCS against UDP-glucose” value is on record as “uncompetitive” and the “inhibition mode of GCS against ceramide” value is “noncompetitive”.
Regarding `CCCCCCCC(=O)N[C@H](CN1CCCC1)[C@H](O)c1ccc2c(c1)OCCO2` [Eliglustat], the “effect on the GlcCer level in the brain” value in the assay on GlcCer is recorded as “no significant effect”. Moreover, the “reduction of GlcSph concentration in the plasma” value with GlcSph is on record as 40%. Further, the “binding to GCS by AS-MS” value at GCS [1] (absence of UDP-glucose) is given as “not detected”. The “binding to GCS by AS-MS” value on GCS [1] (setting [3]) is given as “bind GCS”. In addition, at GCS [2], the K m is given as 2.37 ± 0.11 µM, the V max is 37.60 ± 0.45 µmol/min, the “inhibition mode of GCS against UDP-glucose” value was “uncompetitive” and the “inhibition mode of GCS against ceramide” value is “noncompetitive”.
